NALP3 yeast inh: blocks the NALP3 inflammasome reconstituted in yeast | AID 2825 | Yeast reconstituted NLRP3/ASC/caspase-1, beta-gal luminescence, 24 h | 330,000 compounds, 0.39% hits | inhibition, % at 10 µM;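 active = inhibition of 50% or more; inactive = inhibition below 50%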;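 also: plate controls were induced DMSO wells for no effect and uninduced yeast grown without galactose for full effect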
PolyA inh: yeast polyadenylation inhibition; 300,000 compounds, 0.02% hits; activity score, % at 12 µM; S. cerevisiae SKY197-pL101 polyadenylation reporter, beta-gal luminescence; efflux-impaired pdr1/pdr3 knockout yeast; score 100 = 6 SD above DMSO;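 active = lowest replicate activity score at least 50, where 100 means six control SD above control mean; inconclusive = lowest score under 50 but half or more replicates reach 50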;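 also: yeast exposed to compound for 9 h at 30 °C; higher score means more reporter readthrough which indicates perturbed polyadenylation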
SUMO Mot1 rescue: inhibitors of SUMOylation pathway: yeast Mot1-301 growth rescue; S. cerevisiae Mot1-301 growth rescue, ATP luminescence, 38.5C; percent above DMSO median, 100 means doubled; 320,000 compounds, 1% hits; growth rescue, % at 18.8 µM; AID 2716;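 active = every valid replicate shows activation above 250% relative to neutral control wells; inactive = the rest, any valid replicate at or below 250%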;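 also: OY570 slx delta 5 strain wells were the positive control but not used for scaling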
IMP-1 inh: inhibitors of Pseudomonas aeruginosa IMP-1 metallo-beta-lactamase. 290,000 compounds, 0.45% hits. purified IMP-1, nitrocefin hydrolysis, epi-absorbance fluorescence. inhibition, % at 5.6 µM;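 active = inhibition above the mean plus 3 SD of all compounds in the same screening run, cut at about 4.5% in these data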;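 also: 0% = IMP-1 with DMSO and 100% = DMSO wells lacking enzyme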
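System: purified IMP-1; amount: IMP-1 0.2 nM before substrate addition; compound: single dose, 5.6 µM; times: 25 °C, 15 min preincubation, 25 min reaction; signal: Epi-absorbance via hydrolysed-nitrocefin quenching of white-plate fluorescence, 480/530 nm, EDTA stop; benchmarks: DMSO with and without IMP-1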
VIM-2 inh: inhibitors of Pseudomonas aeruginosa VIM-2 metallo-beta-lactamase; inhibition, % at 5.6 µM; AID 1527; 290,000 compounds, 0.89% hits; purified VIM-2, nitrocefin hydrolysis, epi-absorbance fluorescence;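 active = inhibition above the mean of all tested compounds plus 3 SD, cutoff set per screening run, cut at about 7.5% in these data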;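 also: red hydrolysis product quenches plate fluorescence so inhibitors raise well fluorescence; 0% = enzyme with DMSO and 100% = DMSO without enzyme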
NALP1 inh: blocks the NALP1 inflammasome reconstituted in yeast; 280,000 compounds, 0.61% hits; inhibition, % at 10 µM; S. cerevisiae NALP1/ASC/caspase-1 growth, X-gal OD620, 72 h; AID 2071; in the data active = inhibition mostly above about 24%, no sharp cut-off; inactive = mostly below about 32%
NALP3 confirm: NALP3 inhibition confirmation in yeast; 1,300 compounds, 81% hits; AID 435006; yeast expressing human NALP3, luminescence; inhibition, % at 10 µM; shares compounds with NALP3 yeast inh; in the data active = inhibition above about 48%
Casp1-ASC yeast: counter-screen for NALP3 inhibitors: yeast caspase-1-ASC; shares compounds with NALP3 yeast inh; 1,000 compounds, 66% hits; yeast expressing Caspase-1-ASC, luminescence counter screen; inhibition, % at 10 µM; AID 488784
NALP3 retest: yeast NALP3 inhibition, confirmed on retest; shares compounds with NALP3 yeast inh; yeast expressing human NALP3, luminescence read-out; inhibition, % at 10 µM; 1,000 compounds, 53% hits; AID 488794
An asterisk follows results filed as active; ? = inconclusive; . = no result shown. Rows were chosen to be rich in hits. Some 2.9% of all compounds tested hit in one or more screens of this group. Rule as the data show it, unless noted: active = inhibition above about 50%; inactive = the rest.

SMILES	NALP3 yeast inh	PolyA inh	SUMO Mot1 rescue	IMP-1 inh	VIM-2 inh	NALP1 inh	NALP3 confirm	Casp1-ASC yeast	NALP3 retest
CC1CN(C(=O)c2cccc(S(=O)(=O)N3CCN(c4ccccc4)CC3)c2)CC(C)O1 (stereo unspecified)	6	.	0	.	.	.	.	.	.
Cc1ccc2nc(SCC3CCCCO3)[nH]c2c1 (stereo unspecified)	9	12	-4	-2	-2	.	.	.	.
CC(C)(C)c1csc(NC(=O)c2ccccc2O)n1	55*	-64	1	-3	1	14	55*	59*	49
CCOc1cc(/C=C\[N+](=O)[O-])ccc1OCC(=O)Nc1ccccc1C	58*	-61	2	-1	2	0	25	.	.
Cc1onc(-c2c(F)cccc2Cl)c1C(=O)Nc1ccc(Cl)c(S(=O)(=O)N(C)C)c1	-12	.	-3	.	.	.	.	.	.
CCOc1cc(C=O)ccc1OCCSc1ccc(C)cc1	65*	-25	-14	-2	-2	19	69*	65*	39
Cc1ccccc1CNC(=O)C(=O)NCC1CCCN1S(=O)(=O)c1cccs1 (stereo unspecified)	2	-1	.	.	.	.	.	.	.
COc1cnc(-c2ccccn2)nc1Oc1ccc(Cl)cc1	36	-32	-8	-4	6	9	.	.	.
Cc1nc2nc(-c3cccs3)[nH]c2cc1Br	54*	-3	-19	.	.	.	76*	60*	63*
O=C(C[n+]1ccccc1)N/N=C/c1cc(Br)ccc1F	10	.	2	.	.	.	.	.	.
O=C(NC1=NCCS1)c1sc2ccccc2c1Cl	52*	-10	32	-2	-2	29	63*	.	.
O=C(NNC(=O)c1c(O)c2ccccc2[nH]c1=O)c1ccccc1Br	57*	25	-14	-1	1	13	72*	47	47
CCOc1ccc(S(=O)(=O)N2CCC(C(=O)N3CCN(c4ccccc4F)CC3)CC2)cc1C	19	10	30	-2	0	16	.	.	.
OCCC1CN(Cc2ccccc2OC2CCCC2)CCN1Cc1ccsc1 (stereo unspecified)	17	1	5	-3	-3	0	.	.	.
CCOC(=O)C1=C(C)N(CCCC(=O)O)C(=O)NC1c1ccc(C(F)(F)F)cc1 (stereo unspecified)	3	0	.	.	.	.	.	.	.
CSc1nc2cc(Oc3cccc(Cl)c3Cl)c(Cl)cc2[nH]1	83*	-14	9	-3	-4	-7	91*	96*	95*
C=CCn1c(CC(C)(C)C)nc2ccccc21	15	-18	496	-1	-1	14	.	.	.
Cc1ccc2[nH]c3ccccc3c(=O)c2c1	53*	-8	0	-1	3	10	61*	61*	56*
N#C/C(=C\c1ccc([N+](=O)[O-])cc1)c1ccccn1	55*	-29	-22	-1	0	12	56*	39	49
O=C(NC(=S)NNC(=O)c1ccccc1O)c1cccs1	59*	34	118	-2	5	-4	78*	70*	56*
C=CCOn1c(=O)c(-c2ccc(C)cc2)[n+]([O-])c2ccccc21	-4	-4	-8	-3	-1	4	.	.	.
CCOC(=O)Cc1csc(NC(=O)c2cccc(Cl)c2)n1	64*	-3	9	.	.	.	60*	68*	54*
CN(c1ccccc1)S(=O)(=O)c1cccc(NC(=O)c2nn(C)c(=O)c3ccccc23)c1	12	.	.	.	.	.	.	.	.
Cc1cccc(N2CCN(CC(O)COc3ccccc3Cl)CC2)c1 (stereo unspecified)	50*	3	29	-2	-1	14	64*	37	46
Cc1cccc(N2CCN(C(=O)c3ccccc3SCC(=O)N3CCCC3)CC2)c1C	17	.	155	.	.	.	.	.	.
SMILES	NALP3 yeast inh	PolyA inh	SUMO Mot1 rescue	IMP-1 inh	VIM-2 inh	NALP1 inh	NALP3 confirm	Casp1-ASC yeast	NALP3 retest
NCCc1nnc(SCC(=O)Nc2cccc(Cl)c2)o1	52*	-31	7	-3	-2	17	75*	57*	68*
NC(=O)c1cc(S(=O)(=O)N2CC=C(c3ccccc3)CC2)cs1	14	2	3	-3	-2	-4	.	.	.
CCN(CC)S(=O)(=O)c1cccc(-c2nc3n(n2)Cc2ccccc2-3)c1	-107	-16	19	-3	-2	3	0	.	.
NCCC(=O)NCCc1cnc[nH]1	66*	.	0	.	.	.	76*	63*	72*
CCSc1nnc(NC(=O)c2cccs2)s1	53*	2	182	-2	-3	-6	64*	39	44
O=c1c(C(c2ccc(F)cc2)c2c(O)nc3n(c2=O)CCS3)c(O)nc2n1CCS2	10	16	-7	-2	-1	16	.	.	.
O=C1c2ccsc2SCCN1Cc1ccc(Cl)cc1	79*	-18	-10	-2	0	-5	83*	88*	80*
CN(C)c1ccc(/C=C(\C#N)c2ccccn2)cc1	51*	-18	-18	1	2	44	34	.	.
COc1ccc(C(=O)CCNc2ccc(F)cc2)cc1	57*	10	-8	-4	-4	.	31	.	.
O=C(COC(=O)c1cc(=O)[nH]c2ccccc12)NC(=O)c1ccccc1	17	25	-5	.	.	.	.	.	.
Fc1ccc(-c2nnn(Cc3nc4ccccc4s3)n2)cc1	54*	-7	17	-6	-7	37	65*	46	42

Screening results deposited in PubChem BioAssay by several laboratories.
